Experimental data from publication PMC6679735 (Biochimica et biophysica acta. Molecular and cell biology …, 2019).
Read-outs that look alike come from different tables or passages of the source.

What was measured:
[1] = tested on: human NPC1^I1061T fibroblasts; assay: Filipin LSO compartment ratio dose response in fibroblasts; format: cell-based; conditions: 72 h, 40 nM to 10 μM
How it was run: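 Human fibroblasts in MEM with 5% FBS, seeded in 384-well plates at 450 cells/well and incubated overnight. Test compound added at 40 nM–10 μM final; DMSO control on each plate. After 72 h, cells were PBS-washed, fixed in 1.5% PFA, and stained with 50 μg/ml filipin plus Draq5. Automated imaging at four sites/well gave the LSO compartment ratio, normalised to DMSO. Four wells per condition, three experiments.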

histone H3 [2] = assay: Acute histone H3 acetylation in liver by western blot, 1 h after single dose; format: in vivo, C57BL/6J mice; conditions: one hour post single injection, versus vehicle
Npc1^I1061T/I1061T mice [3] = assay: Lipidomic profiling of liver and brain after six-week treatment; format: in vivo, mouse; conditions: six weeks weekly treatment, versus vehicle
[4] = Maximum drug concentration of HPβCD after a peripheral dose; format: in vivo; conditions: peripheral dose of 4000 mg/kg HPβCD with PEG400/DMSO; extrapolated
[5] = direct CNS administration; cited from earlier work
NPC1 cat model = conditions: 4000 mg/kg HPβCD; cited from earlier work
NPC1 patients = conditions: Phase 1/2a trial; cited from earlier work
[6] = format: in vivo, C57BL/6J mice
How it was run: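 Five-week-old male C57BL/6J mice received a single i.p. injection (10 μL/g). Plasma, liver and brain were harvested at 0.25, 1, 2, 4 and 7 h, n=4 per time point. Analyte was measured by LC-MS/MS on a C18 column with a d5-labelled internal standard and eight duplicate calibrators. Non-compartmental parameters used mean concentrations of 3–4 mice per time point; AUC by the linear trapezoidal method.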

[7] = tested on: bone marrow-derived macrophages from Npc1^I1061T/I1061T mice; assay: Filipin LSO assay in bone marrow-derived macrophages; format: cell-based, mouse
histone H3 [8] = assay: Histone H3 acetylation in liver and brain after six-week treatment; format: in vivo, Npc1^I1061T/I1061T mice; conditions: end of six-week treatment, one hour after final dose
How it was run: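 Four-week-old mice were dosed weekly i.p. at 10 μL/g for six weeks and harvested 1 h after the final dose. Frozen cortex was homogenised in TNEN buffer (pH 8) with protease inhibitors and 1 mM PMSF, then spun at 10,000 × g for 10 min at 4°C. Equal protein was run on 4–12% Bis-Tris gels and blotted with anti-H3 (1:10,000) and anti-acetyl-H3 (1:1000). Hsp90 was the loading control; detection by chemiluminescence.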

Npc1^I1061T/I1061T mice [9] = format: in vivo, mouse; conditions: liver; six weeks treatment, versus vehicle
How it was run: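 Mice were dosed i.p. at 10 μL/g from four weeks of age, weekly for six weeks (one arm three times weekly). HPβCD was 2000 mg/kg (4000 mg/kg in the 3x/wk arm). Saline perfusion 1 h after the last dose. PFA-fixed liver was cut at 35 μm on a vibratome and stained with 0.005% filipin in PBS, with a DMSO-only control. Two blinded reviewers scored hepatocyte staining 0–5.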

NPC1^I1061T protein = format: in vivo, mouse; conditions: six weeks treatment, versus vehicle
Npc1^nmf164 mice = conditions: 150mg/kg vorinostat in PEG/DMSO vehicle; cited from earlier work
[10] = tested on: murine embryonic fibroblasts and human fibroblasts expressing the NPC1^I1061T protein; conditions: cited from earlier work
[11] = male, C57BL/6J, mouse, brain, ip, 50 mg/kg
[12] = male, C57BL/6J, mouse, liver, ip, 50 mg/kg
[13] = male, C57BL/6J, mouse, plasma, ip, 50 mg/kg

Structure (SMILES): O=C(O)CCCCCCC(=O)Nc1ccccc1 [IVA, 8-oxo-8-(phenylamino)octanoic acid]
- Effect on lysosomal cholesterol storage (filipin LSO compartment ratio) [1]: had no effect on cholesterol storage
- Liver histone H3 acetylation (acetylated H3 / total H3) (histone H3 [2]): No increase in acetylation
- Lipid storage in liver (lipidomics, sphingolipid and sterol species) (Npc1^I1061T/I1061T mice [3]): none of the treatment groups administered formulations containing vorinostat, CI994, or IVA alone showed evidence of lipid reduction

Structure (SMILES): CC(O)COC[C@H]1O[C@@H]2O[C@H]3[C@H](O)[C@@H](O)[C@@H](O[C@H]4[C@H](O)[C@@H](O)[C@@H](O[C@H]5[C@H](O)[C@@H](O)[C@@H](O[C@H]6[C@H](O)[C@@H](O)[C@@H](O[C@H]7[C@H](O)[C@@H](O)[C@@H](O[C@H]8[C@H](O)[C@@H](O)[C@@H](O[C@H]1[C@H](O)[C@H]2O)O[C@@H]8COCC(C)O)O[C@@H]7COCC(C)O)O[C@@H]6COCC(C)O)O[C@@H]5COCC(C)O)O[C@@H]4COCC(C)O)O[C@@H]3COCC(C)O (stereo partly drawn) [HPβCD, 2-hydroxypropyl-β-cyclodextrin]
- Liver histone H3 acetylation (acetylated H3 / total H3) (histone H3 [2]): did not increase H3 acetylation acutely
- Maximum drug concentration achieved [4]: ~ 15 μM
- Drug concentration achieved in CSF [5]: 1000 µM
- Toxicity of peripheral dose (NPC1 cat model): toxic in the NPC1 cat model
- Neurodegenerative disease progression (NPC1 patients): effective in slowing neurodegenerative disease progression

Structure (SMILES): CC(=O)Nc1ccc(C(=O)Nc2ccccc2N)cc1 [CI994]
- Lipid storage in liver (lipidomics, sphingolipid and sterol species) (Npc1^I1061T/I1061T mice [3]): none of the treatment groups administered formulations containing vorinostat, CI994, or IVA alone showed evidence of lipid reduction

Structure (SMILES): O=C(CCCCCCC(=O)Nc1ccccc1)NO [vorinostat, suberoylanilide hydroxamic acid]
- Vorinostat Cmax, brain ([6]; brain, single i.p. dose): 1163 ng/mL
- Vorinostat Cmax, liver ([6]; liver, single i.p. dose): 209 ng/mL
- AUC(0-t) [6, 11]: 1240 ng·h/mL
- Tmax [6, 11]: 15 min
- AUC(0-t) [6, 12]: 513 ng·h/mL
- Tmax [6, 12]: 15 min
- AUC(0-inf) [6, 13]: 7600 ng·h/mL
- AUC(0-t) [6, 13]: 7540 ng·h/mL
- Cmax [6, 13]: 10500 ng/mL
- Tmax [6, 13]: 15 min
- half-life [6, 13]: 40.8 min
- Effect on lysosomal cholesterol storage (filipin LSO compartment ratio) [1]: reduces lysosomal cholesterol
- Reduction of cholesterol accumulation in differentiated macrophages ([7]; 4 nM to 10 μM, 48h or 72h): not effective at reducing the cholesterol accumulation
- Cholesterol accumulation in LSOs (filipin intensity) at 330 nM ([7]; 330 nM, normalized to DMSO treated cells): slight decrease in cholesterol accumulation
- Concentration toxic to BMMs ([7]; 48h or 72h treatment): above 1 μM
- Liver histone H3 acetylation (acetylated H3 / total H3) (histone H3 [2]): Increased histone 3 acetylation
- Ratio of acetylated histone H3 to total histone H3 in brain (histone H3 [8]; brain): showed an increase in the ratio
- Ratio of acetylated histone H3 to total histone H3 in liver (histone H3 [8]; liver): significant increase in the ratio of acetylated histone H3 relative to total histone H3
- Lipid storage in liver (lipidomics, sphingolipid and sterol species) (Npc1^I1061T/I1061T mice [3]): modest reduction in only a single lipid species (MCer 24:0)
- Hepatocyte filipin staining (cholesterol storage) (Npc1^I1061T/I1061T mice [9]): did not alter cholesterol levels
- NPC1^I1061T protein expression in liver (NPC1^I1061T protein): reduction of NPC1 protein
- Efficacy on disease progression, life span, or weight loss (Npc1^nmf164 mice): did not show efficacy
- Liver pathology and function (Npc1^nmf164 mice): limited improvement in liver pathology and function
- NPC1 mutant protein expression and lipid accumulation (Npc1^nmf164 mice): remained unchanged
- Cholesterol storage [10]: effective in reducing cholesterol storage
